In ChEMBL document CHEMBL3593164, “Rational Design and Synthesis of Thioridazine Analogues as Enhancers of the Antituberculosis Therapy” (J Med Chem, 2015):
pIC50: −log10 of the molar value. Converted amounts (≈) assume the structure as drawn. The source made the active and inactive calls. The calls are words filed in the database; no cut-off is given here.

Legend:
[1] = tested on: Mycobacterium tuberculosis; assay: Antimycobacterial activity against Mycobacterium tuberculosis H37Rv infected in human monocyte-derived macrophages assessed as reduction of colony forming unit at 1.25 ug/ml after 3 weeks by broth microdilution method; format: functional, organism-based
Outline: (§1)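 Human monocyte-derived macrophages infected with M. tuberculosis H37Rv; each compound added at a concentration giving ≥90% macrophage viability over 3 days of treatment, alone or combined with INH or RIF at a non-antibiotic inhibitory concentration. The read-out was intracellular killing.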

[2] = tested on: Mycobacterium tuberculosis; assay: Antimycobacterial activity against Mycobacterium tuberculosis H37Rv infected in human monocyte-derived macrophages assessed as reduction of colony forming unit at 1.25 ug/ml after 3 weeks by broth microdilution method in presence of 0.5 ug/ml of rifampin; format: functional, organism-based; outline: as §1
[3] = tested on: Mycobacterium tuberculosis; assay: Antimycobacterial activity against Mycobacterium tuberculosis H37Rv infected in human monocyte-derived macrophages assessed as reduction of colony forming unit at 40 ug/ml after 3 weeks by broth microdilution method in presence of 0.05 ug/ml of isoniazid; format: functional, organism-based; outline: as §1
[4] = tested on: Mycobacterium tuberculosis; assay: Antimycobacterial activity against Mycobacterium tuberculosis H37Rv after 3 days by broth microdilution method; format: functional; details: 72 h
Outline: (§2)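 Growth inhibition of M. smegmatis mc²155 (ATCC700084) or M. tuberculosis H37Rv (ATCC27294) determined by broth microdilution; MIC in µg/mL. Where no exact MIC was reachable, the highest concentration technically testable is reported as a lower bound.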

[5] = tested on: Mycobacterium tuberculosis; assay: Antimycobacterial activity against Mycobacterium tuberculosis H37Rv infected in human monocyte-derived macrophages assessed as reduction of colony forming unit at 16 ug/ml after 3 weeks by broth microdilution method; format: functional, organism-based; outline: as §1
PBMC = assay: Cytotoxicity against human PBMC assessed as cell viability after 3 days by AlamarBlue assay; format: cell-based; details: 72 h
[6] = tested on: Mycobacterium tuberculosis; assay: Antimycobacterial activity against Mycobacterium tuberculosis H37Rv infected in human monocyte-derived macrophages assessed as reduction of colony forming unit at 0.078 ug/ml after 3 weeks by broth microdilution method; format: functional, organism-based; outline: as §1
[7] = tested on: Mycobacterium tuberculosis; assay: Antimycobacterial activity against Mycobacterium tuberculosis H37Rv infected in human monocyte-derived macrophages assessed as reduction of colony forming unit at 1.25 ug/ml after 3 weeks by broth microdilution method in presence of 0.05 ug/ml of isoniazid; format: functional, organism-based; outline: as §1
[8] = tested on: Mycolicibacterium smegmatis MC2 155
[9] = tested on: Mycobacterium tuberculosis; assay: Antimycobacterial activity against Mycobacterium tuberculosis H37Rv infected in human monocyte-derived macrophages assessed as reduction of colony forming unit at 0.078 ug/ml after 3 weeks by broth microdilution method in presence of 0.5 ug/ml of rifampin; format: functional, organism-based; outline: as §1
[10] = tested on: Mycobacterium tuberculosis; assay: Antimycobacterial activity against Mycobacterium tuberculosis H37Rv infected in human monocyte-derived macrophages assessed as reduction of colony forming unit at 40 ug/ml after 3 weeks by broth microdilution method in presence of 0.5 ug/ml of rifampin; format: functional, organism-based; outline: as §1
[11] = tested on: Mycobacterium tuberculosis; assay: Antimycobacterial activity against Mycobacterium tuberculosis H37Rv infected in human monocyte-derived macrophages assessed as reduction of colony forming unit at 16 ug/ml after 3 weeks by broth microdilution method in presence of 0.5 ug/ml of rifampin; format: functional, organism-based; outline: as §1
[12] = tested on: Mycobacterium tuberculosis; assay: Antimycobacterial activity against Mycobacterium tuberculosis H37Rv infected in human monocyte-derived macrophages assessed as reduction of colony forming unit at 0.078 ug/ml after 3 weeks by broth microdilution method in presence of 0.05 ug/ml of isoniazid; format: functional, organism-based; outline: as §1
[13] = Ratio of thioridazine IC50 to compound IC50 for human PBMC; format: ADME, cell-based; details: PBMC (peripheral blood mononuclear cells), read-out: Ratio IC50
[14] = tested on: Mycobacterium tuberculosis; assay: Antimycobacterial activity against Mycobacterium tuberculosis H37Rv infected in human monocyte-derived macrophages assessed as reduction of colony forming unit at 40 ug/ml after 3 weeks by broth microdilution method; format: functional, organism-based; outline: as §1
[15] = tested on: Mycobacterium tuberculosis; assay: Antimycobacterial activity against Mycobacterium tuberculosis H37Rv infected in human monocyte-derived macrophages assessed as reduction of colony forming unit at 16 ug/ml after 3 weeks by broth microdilution method in presence of 0.05 ug/ml of isoniazid; format: functional, organism-based; outline: as §1
[16] = tested on: Mycolicibacterium smegmatis; assay: Antimycobacterial activity against Mycobacterium smegmatis MC2 155 after 3 days by broth microdilution method; format: functional; details: str. MC2 155, 72 h; outline: as §2

SMILES	Activity [1]	Activity [2]	Activity [3]	MIC [4] [µg/mL]	Activity [5]	pIC50 (PBMC)	Activity [6]	Activity [7]	RFU [8]	Activity [9]	Activity [10]	Activity [11]	Activity [12]	selectivity ratio [13]	Activity [14]	Activity [15]	MIC [16] [µg/mL]
CN1CCCCC1CCn1c2ccccc2c2ccccc21 (racemic)	Active	Active	Active	128 (≈ 438 µM)	Active	4.52	Active	Active	0.95	Active	Active	Active	Active	2	Active	Active	256 (≈ 875 µM)
CN1CCCCC1CCn1ccc2ccc(Br)cc21 (racemic)	Active	Active	Active	> 256	Active	4.49	Active	Active	0.81	Active	Active	Active	Active	2	Active	Active	64 (≈ 199 µM)
COc1ccc(N(CCC2CCCCN2C)C(C)C)cc1OC (racemic)	Active	Active	Active	> 256	Active	3.58	Active	Active	1.17	Active	Active	Active	Active	–	Active	Active	> 256
CSc1ccc2c(c1)N(CCC1CCCCN1C)c1ccccc1S2 (configuration not stated) [THIORIDAZINE]	–	–	–	15 (≈ 40.5 µM)	–	4.86	–	–	0.82	–	–	–	–	–	–	–	30 (≈ 81 µM)
CN1CCCCC1CCn1c2ccccc2c(=O)c2ccccc21 (configuration not stated)	–	–	–	–	–	5.63	–	–	0.94	–	–	–	–	–	–	–	64 (≈ 200 µM)
CN1CCCCC1CCN(c1ccccc1)c1ccccc1 (racemic)	–	–	–	–	–	–	–	–	0.61	–	–	–	–	–	–	–	> 64
CN1CCCCC1CCN1CCCC1 (racemic)	–	–	–	–	–	–	–	–	0.39	–	–	–	–	–	–	–	> 256
Cc1c(Cc2ccccc2)c(=O)n2c3ccccc3n(CCC3CCCCN3C)c2c1C#N (racemic)	–	–	–	–	–	–	–	–	0.66	–	–	–	–	–	–	–	> 64
COc1ccc(N(CCC2CCCCN2C)c2ccccc2)cc1OC (racemic)	–	–	–	–	–	–	–	–	0.76	–	–	–	–	–	–	–	256 (≈ 722 µM)
c1ccc(CCn2c3ccccc3c3ccccc32)nc1	–	–	–	–	–	–	–	–	-0.17	–	–	–	–	–	–	–	> 64
CN1CCCCC1CCn1cnc2ccccc21 (racemic)	Active	Active	Active	> 256	Active	3.15	Active	Active	15.3	Active	Active	Active	Active	–	Active	Active	> 256
COc1ccc(C(C#N)(CCC2CCCCN2C)C(C)C)cc1OC (mixture of isomers)	–	–	–	–	–	–	–	–	0.72	–	–	–	–	–	–	–	> 256
COc1ccc(CCN(C)CCCC(C#N)(c2ccc(OC)c(OC)c2)C(C)C)cc1OC (configuration not stated) [VERAPAMIL]	–	–	–	512 (≈ 1130 µM)	–	3.93	–	–	–	–	–	–	–	–	–	–	800 (≈ 1760 µM)
CN1CCCCC1CCn1c(C(=O)NC23CC4CC(CC(C4)C2)C3)cc2cc(Cl)ccc21 (mixture of isomers)	–	–	–	–	–	–	–	–	0.17	–	–	–	–	–	–	–	> 256
c1ccc2c(c1)c1ccccc1n2CCN1CCCCC1	–	–	–	–	–	–	–	–	0.08	–	–	–	–	–	–	–	> 256
